Measurements of several laboratories.
Each line is one published result; the experiments were not run side by side.
Target: NUAK family SNF1-like kinase 1 (NUAK1, Homo sapiens, UniProt O60285)
Sequence (O60285 1-661, as in one of the studies): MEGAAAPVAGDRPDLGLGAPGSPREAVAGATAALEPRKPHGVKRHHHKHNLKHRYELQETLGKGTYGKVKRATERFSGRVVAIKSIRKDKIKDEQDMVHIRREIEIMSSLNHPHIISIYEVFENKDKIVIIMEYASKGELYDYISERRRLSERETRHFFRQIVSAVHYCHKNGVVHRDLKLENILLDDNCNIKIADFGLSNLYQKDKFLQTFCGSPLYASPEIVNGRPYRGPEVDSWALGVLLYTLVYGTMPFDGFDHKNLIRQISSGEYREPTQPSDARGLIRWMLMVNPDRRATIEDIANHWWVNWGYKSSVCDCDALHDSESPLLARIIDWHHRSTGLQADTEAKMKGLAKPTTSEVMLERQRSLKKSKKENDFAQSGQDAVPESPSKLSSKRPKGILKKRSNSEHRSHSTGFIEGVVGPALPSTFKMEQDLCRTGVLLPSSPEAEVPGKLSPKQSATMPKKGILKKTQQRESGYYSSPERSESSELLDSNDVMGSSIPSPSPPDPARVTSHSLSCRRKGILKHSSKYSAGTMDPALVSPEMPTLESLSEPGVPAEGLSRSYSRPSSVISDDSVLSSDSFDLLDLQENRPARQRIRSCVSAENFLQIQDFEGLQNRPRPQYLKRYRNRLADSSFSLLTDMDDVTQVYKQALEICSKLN

For `Cc1nn(CC(F)(F)F)cc1Nc1ncc(C2CC2)c(NCCc2c[nH]cn2)n1`, the remaining activity was 73% (enzyme activity; inhibitor; radiometric; 1 µM).
The activity vs control of `Cc1cc(NC(=O)c2cccc3cc(-c4cccc5[nH]nc(N)c45)ccc23)ccc1F` is reported as 100% (enzyme activity; inhibitor; 0.1 µM).
The inhibition of `CCCS(=O)(=O)Nc1ccc(F)c(C(=O)c2c[nH]c3ncc(-c4ccc(Cl)cc4)cc23)c1F` is reported as under 20% (enzyme activity; inhibitor; 1 µM).
The remaining signal of `CN(c1nccc(-c2cnn3ncccc23)n1)C1CC1` is reported as 93% (cell-free assay; 1 µM).
`CO[C@@H](C)c1c(Nc2ccc([C@H](N(C)C(=O)C3CCS(=O)(=O)CC3)C(F)(F)F)cc2)cnc2cc(Cl)nn12` has a remaining binding of 98% (cell-free assay; competition with immobilised ligand; 1 µM).
`Cc1ccc(Nc2nccc(N(C)c3ccc4c(C)n(C)nc4c3)n2)cc1S(N)(=O)=O` gave an inhibition of 76% (enzyme activity; inhibitor; 10 µM).
The remaining binding of `c1ccc(N2CCN(Cc3nc4ccccc4[nH]3)CC2)nc1` is reported as 89% (binding; competition with immobilised ligand; 1 µM).
With `O=C1NC(=O)c2cc(Nc3ccc(F)cc3)c(Nc3ccc(F)cc3)cc21` the remaining signal was 94% (cell-free assay; 0.5 µM).
The remaining activity of `c1cc(CN2CCOCC2)cc(Nc2nccc(NCCc3cnc[nH]3)n2)c1` is reported as 14% (enzyme activity; inhibitor; radiometric; 1 µM).
`CNC(=O)c1cc(Oc2ccc(NC(=O)Nc3ccc(Cl)c(C(F)(F)F)c3)cc2)ccn1` has an inhibition of -3% (enzyme activity; inhibitor; 0.3 µM).
The remaining activity of `O=C(NCCCNc1nc(Nc2cccc(NC(=O)N3CCCC3)c2)ncc1I)c1cccs1` is reported as 2% (enzyme activity; inhibitor; radiometric; 1 µM).
`O=C(Nc1ccc(Oc2ccc(F)cc2)cc1)N1CCc2ncccc2[C@H]1c1ccc(F)cc1` gave a remaining binding of 92% (cell-free assay; competition with immobilised ligand; 1 µM).
With `c1cc(CN2CCOCC2)cc(Nc2ncc(C3CC3)c(NCCc3c[nH]cn3)n2)c1` the remaining activity was 6% (enzyme activity; inhibitor; radiometric; 1 µM).
With `CNCc1ccccc1-c1csc([C@@H](C)Nc2nc(C)nc3cc(OC)c(OC)cc23)c1` the remaining binding was 97% (cell-free assay; competition with immobilised ligand; 1 µM).
`CN(C)C1CCN(CC#Cc2nn(C3CCCC3)c3nc(NCc4ccccc4)ncc23)C1` (stereo not shown) gave an inhibition of 48% (enzyme activity; inhibitor; FRET; 10 µM).
The remaining binding of `CC(=O)Nc1c(C(C)=O)c(=O)n(C)c2nc(-c3ccc(Cl)cc3Cl)c(-c3ccc(Cl)cc3)cc12` is reported as 100% (cell-free assay; competition with immobilised ligand; 1 µM).
For `CC/C(=N\NC(=O)NCc1cccc(O)c1)c1ccc(O)c(C)c1O`, the inhibition was -2.5% (enzyme activity; inhibitor; 0.1 µM).
`CN(C)C(=O)Cn1cc(-c2nc(C3(c4ccc(-c5cnc(N)nc5)cc4)CC3)no2)cn1` has a remaining binding of 82% (cell-free assay; competition with immobilised ligand; 1 µM).
For `COc1cc(/C=C/C(=O)CC(=O)/C=C/c2ccc(O)c(OC)c2)ccc1O`, the activity vs control was 55% (enzyme activity; inhibitor; 1 µM).
For `N#CCCc1ccc2c(c1)-c1[nH]c3ccc([N+](=O)[O-])cc3c1CC(=O)N2`, the remaining signal was 14.1% (cell-free assay; 0.5 µM).
With `O=C(NCCCNc1ccnc(Nc2cccc(NC(=O)N3CCCC3)c2)n1)C1CCC1` the remaining activity was 87% (enzyme activity; inhibitor; radiometric; 1 µM).
`COc1cc(-c2cn(C3CCc4c(F)cccc4N(CC(F)(F)F)C3=O)nn2)ccc1-n1cnc(C)c1` (stereo not shown) has a remaining binding of 100% (cell-free assay; competition with immobilised ligand; 1 µM).
With `O=C(NCCCNc1nc(Nc2cccc(NC(=O)N3CCCC3)c2)ncc1Br)C1CCC1` the remaining activity was 0% (enzyme activity; inhibitor; radiometric; 1 µM).
With `O=C1Nc2ccc(Cl)cc2C1=Cc1cc(Cl)c(O)c(Cl)c1` the remaining signal was 72.5% (cell-free assay; 0.5 µM).
The remaining activity of `O=C(NCCCNc1nc(Nc2cccc(CN3CCOCC3)c2)ncc1C1CC1)C1CCC1` is reported as 31% (enzyme activity; inhibitor; radiometric; 1 µM).
`FC(F)c1nc2ccccc2n1-c1nc(N2CCOCC2)nc(N2CCOCC2)n1` gave a remaining activity of 90% (enzyme activity; inhibitor; 10 µM).
For `CNC(=O)Nc1ccc2c(c1)CC[C@@]21OC(=O)N(CC(=O)N(Cc2ccc(F)cc2)[C@@H](C)C(F)(F)F)C1=O`, the remaining binding was 94% (cell-free assay; competition with immobilised ligand; 1 µM).
`Cc1nn(CC(F)(F)F)cc1Nc1ncc(Br)c(NCc2ccc(S(N)(=O)=O)cc2)n1` has a remaining activity of 58% (enzyme activity; inhibitor; radiometric; 1 µM).
